# Results reported in ChEMBL document CHEMBL3872252, “New bithiazolyl hydrazones: Novel synthesis, characterization and antitubercular evaluation” (Bioorg Med Chem Lett, 2017).
# Experiments:
# [1] = Antitubercular activity against Mycobacterium tuberculosis H37Ra ATCC 25177 dormant stage infected in human THP1 cells measured on day 12 by nitrate reductase assay; format: functional, THP-1; settings: ATCC 25177, 288 h
# [2] = Antitubercular activity against Mycobacterium tuberculosis H37Ra ATCC 25177 active stage infected in human THP1 cells measured on day 8 by nitrate reductase assay; format: functional, THP-1; settings: ATCC 25177, 192 h
# [3] = Antitubercular activity against Mycobacterium tuberculosis H37Ra ATCC 25177 active stage measured on day 8 by XTT reduction menadione based two-fold dilution assay; format: functional; settings: ATCC 25177, 192 h
# How it was run: (§1)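 M. tuberculosis H37Ra ATCC 25177 was exposed to 0.7–100 μg/mL in two-fold steps (0.7, 1.5, 3.1 … 100). Active stage was read after 8 days and dormant stage after 12 days of incubation. Inhibition was read by XTT reduction menadione assay (XRMA), absorbance 470 nm. MIC90 is the concentration giving ≥90% inhibition (µg/mL).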
# [4] = Antitubercular activity against Mycobacterium tuberculosis H37Ra ATCC 25177 dormant stage measured on day 12 by XTT reduction menadione based two-fold dilution assay; format: functional; settings: ATCC 25177, 288 h; how it was run: as §1
# [5] = Antitubercular activity against Mycobacterium bovis BCG ATCC 35743 active stage measured on day 8 by nitrate reductase based two-fold dilution assay; format: functional, Mycobacterium bovis BCG str. ATCC 35743; settings: Mycobacterium tuberculosis variant bovis BCG, ATCC 35743, 192 h
# [6] = Antitubercular activity against Mycobacterium bovis BCG ATCC 35743 dormant stage measured on day 12 by nitrate reductase based two-fold dilution assay; format: functional, Mycobacterium bovis BCG str. ATCC 35743; settings: Mycobacterium tuberculosis variant bovis BCG, ATCC 35743, 288 h
# [7] = Cytotoxicity against human THP1 cells by MTT assay; format: toxicity, cell-based, THP-1; settings: for GI50: THP1 cells; for GI90: thp-1
# [8] = Cytotoxicity against human MCF7 cells by MTT assay; format: toxicity, cell-based; settings: for GI50: MCF7 cells; for GI90: mcf7
# [9] = Cytotoxicity against human HCT116 cells by MTT assay; format: toxicity, cell-based, HCT-116; settings: for GI50: HCT116 cells; for GI90: hct-116
# [10] = Selectivity index, ratio of GI50 for human MCF7 cells to MIC90 for Mycobacterium tuberculosis H37Ra ATCC 25177 active stage; format: toxicity, cell-based; settings: read-out: Selectivity Index
# How it was run: (§2)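 Cytotoxicity was measured on human MCF-7, HCT116 and THP-1 cells by MTT assay, with paclitaxel as reference. GI50 is the concentration inhibiting 50% of cell growth. The selectivity index is GI50 for the given cell line divided by MIC90 for the given mycobacterial strain and stage.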
# [11] = Selectivity index, ratio of GI50 for human MCF7 cells to MIC90 for Mycobacterium tuberculosis H37Ra ATCC 25177 dormant stage; format: toxicity, cell-based; settings: read-out: Selectivity Index
# How it was run: (§3)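 Cytotoxicity was measured on human MCF-7, HCT116 and THP-1 cells by MTT assay, with paclitaxel as reference. The selectivity index is GI50 for the given cell line divided by MIC90 for the given mycobacterial strain and stage.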
# [12] = Selectivity index, ratio of GI50 for human MCF7 cells to MIC90 for Mycobacterium bovis BCG ATCC 35743 active stage; format: toxicity, cell-based; settings: read-out: Selectivity Index; how it was run: as §2
# [13] = Selectivity index, ratio of GI50 for human MCF7 cells to MIC90 for Mycobacterium bovis BCG ATCC 35743 dormant stage; format: toxicity, cell-based; settings: read-out: Selectivity Index; how it was run: as §3
# [14] = Selectivity index, ratio of GI50 for human HCT116 cells to MIC90 for Mycobacterium tuberculosis H37Ra ATCC 25177 active stage; format: toxicity, cell-based, HCT-116; settings: read-out: Selectivity Index; how it was run: as §2
# [15] = Selectivity index, ratio of GI50 for human HCT116 cells to MIC90 for Mycobacterium tuberculosis H37Ra ATCC 25177 dormant stage; format: toxicity, cell-based, HCT-116; settings: read-out: Selectivity Index; how it was run: as §3
# [16] = Selectivity index, ratio of GI50 for human HCT116 cells to MIC90 for Mycobacterium bovis BCG ATCC 35743 active stage; format: toxicity, cell-based, HCT-116; settings: read-out: Selectivity Index; how it was run: as §2
# [17] = Selectivity index, ratio of GI50 for human HCT116 cells to MIC90 for Mycobacterium bovis BCG ATCC 35743 dormant stage; format: toxicity, cell-based, HCT-116; settings: read-out: Selectivity Index; how it was run: as §3
# [18] = Selectivity index, ratio of GI50 for human THP1 cells to MIC90 for Mycobacterium tuberculosis H37Ra ATCC 25177 active stage; format: toxicity, cell-based, THP-1; settings: read-out: Selectivity Index; how it was run: as §2
# [19] = Selectivity index, ratio of GI50 for human THP1 cells to MIC90 for Mycobacterium tuberculosis H37Ra ATCC 25177 dormant stage; format: toxicity, cell-based, THP-1; settings: read-out: Selectivity Index; how it was run: as §3
# [20] = Selectivity index, ratio of GI50 for human THP1 cells to MIC90 for Mycobacterium bovis BCG ATCC 35743 active stage; format: toxicity, cell-based, THP-1; settings: read-out: Selectivity Index; how it was run: as §2
# [21] = Selectivity index, ratio of GI50 for human THP1 cells to MIC90 for Mycobacterium bovis BCG ATCC 35743 dormant stage; format: toxicity, cell-based, THP-1; settings: read-out: Selectivity Index; how it was run: as §3
# Escherichia coli [22] = assay: Antibacterial activity against Escherichia coli; format: functional
# Pseudomonas aeruginosa [23] = assay: Antibacterial activity against Pseudomonas aeruginosa; format: functional
# Staphylococcus aureus [24] = assay: Antibacterial activity against Staphylococcus aureus; format: functional
# Bacillus subtilis [25] = assay: Antibacterial activity against Bacillus subtilis; format: functional
# Escherichia coli [26] = assay: Growth inhibition of Escherichia coli at 30 ug/ml; format: functional; settings: read-out: GI
# Escherichia coli [27] = assay: Growth inhibition of Escherichia coli at 10 ug/ml; format: functional; settings: read-out: GI
# Escherichia coli [28] = assay: Growth inhibition of Escherichia coli at 3 ug/ml; format: functional; settings: read-out: GI
# How it was run: (§4)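 Screened against Gram-negative E. coli and P. aeruginosa and Gram-positive S. aureus and B. subtilis. Compound was tested at 3 µg/ml, and the read-out is percent growth inhibition.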
# Pseudomonas aeruginosa [29] = assay: Growth inhibition of Pseudomonas aeruginosa at 30 ug/ml; format: functional; settings: read-out: GI
# Pseudomonas aeruginosa [30] = assay: Growth inhibition of Pseudomonas aeruginosa at 10 ug/ml; format: functional; settings: read-out: GI
# Pseudomonas aeruginosa [31] = assay: Growth inhibition of Pseudomonas aeruginosa at 3 ug/ml; format: functional; settings: read-out: GI; how it was run: as §4
# Staphylococcus aureus [32] = assay: Growth inhibition of Staphylococcus aureus at 30 ug/ml; format: functional; settings: read-out: GI
# Staphylococcus aureus [33] = assay: Growth inhibition of Staphylococcus aureus at 10 ug/ml; format: functional; settings: read-out: GI
# Staphylococcus aureus [34] = assay: Growth inhibition of Staphylococcus aureus at 3 ug/ml; format: functional; settings: read-out: GI; how it was run: as §4
# Bacillus subtilis [35] = assay: Growth inhibition of Bacillus subtilis at 30 ug/ml; format: functional; settings: read-out: GI
# Bacillus subtilis [36] = assay: Growth inhibition of Bacillus subtilis at 10 ug/ml; format: functional; settings: read-out: GI
# Bacillus subtilis [37] = assay: Growth inhibition of Bacillus subtilis at 3 ug/ml; format: functional; settings: read-out: GI; how it was run: as §4
compound,measurement,setting,value
C/C(=N\Nc1nc(-c2ccc(C)cc2)cs1)c1sc(-c2ccccc2)nc1C,MIC90,[1],> 100 µg/mL
same,MIC90,[2],> 100 µg/mL
same,IC50,[3],0.16 µg/mL
same,MIC90,[3],> 100 µg/mL
same,IC50,[4],0.075 µg/mL
same,MIC90,[4],> 100 µg/mL
same,IC50,[5],5.21 µg/mL
same,MIC90,[5],19.7 µg/mL
same,IC50,[6],5.29 µg/mL
same,MIC90,[6],57.5 µg/mL
same,GI50,[7],> 100 µg/mL
same,GI90,[7],> 100 µg/mL
same,GI50,[8],> 100 µg/mL
same,GI90,[8],> 100 µg/mL
same,GI50,[9],> 100 µg/mL
same,GI90,[9],> 100 µg/mL
same,selectivity ratio,[10],1
same,selectivity ratio,[11],1
same,selectivity ratio,[12],5
same,selectivity ratio,[13],2
same,selectivity ratio,[14],1
same,selectivity ratio,[15],1
same,selectivity ratio,[16],5
same,selectivity ratio,[17],2
same,selectivity ratio,[18],1
same,selectivity ratio,[19],1
same,selectivity ratio,[20],5
same,selectivity ratio,[21],2
same,IC50,Escherichia coli [22],0.454 µg/mL
same,MIC,Escherichia coli [22],1.43 µg/mL
same,IC50,Pseudomonas aeruginosa [23],0.587 µg/mL
same,MIC,Pseudomonas aeruginosa [23],1.53 µg/mL
same,IC50,Staphylococcus aureus [24],0.624 µg/mL
same,MIC,Staphylococcus aureus [24],2.46 µg/mL
same,IC50,Bacillus subtilis [25],0.742 µg/mL
same,MIC,Bacillus subtilis [25],2.95 µg/mL
same,inhibition of growth at 30 µg/mL,Escherichia coli [26],97%
same,inhibition of growth at 10 µg/mL,Escherichia coli [27],94.1%
same,inhibition of growth at 3 µg/mL,Escherichia coli [28],92.2%
same,inhibition of growth at 30 µg/mL,Pseudomonas aeruginosa [29],98.8%
same,inhibition of growth at 10 µg/mL,Pseudomonas aeruginosa [30],95.6%
same,inhibition of growth at 3 µg/mL,Pseudomonas aeruginosa [31],93.4%
same,inhibition of growth at 30 µg/mL,Staphylococcus aureus [32],97.1%
same,inhibition of growth at 10 µg/mL,Staphylococcus aureus [33],94%
same,inhibition of growth at 3 µg/mL,Staphylococcus aureus [34],91.9%
same,inhibition of growth at 30 µg/mL,Bacillus subtilis [35],96.9%
same,inhibition of growth at 10 µg/mL,Bacillus subtilis [36],93.5%
same,inhibition of growth at 3 µg/mL,Bacillus subtilis [37],91.3%
C/C(=N\Nc1nc(-c2ccc(Cl)cc2)cs1)c1sc(-c2ccccc2)nc1C,MIC90,[1],> 100 µg/mL
same,MIC90,[2],> 100 µg/mL
same,IC50,[3],0.12 µg/mL
same,MIC90,[3],> 100 µg/mL
same,IC50,[4],0.24 µg/mL
same,MIC90,[4],> 100 µg/mL
same,IC50,[5],17 µg/mL
same,MIC90,[5],77.8 µg/mL
same,IC50,[6],26.6 µg/mL
same,MIC90,[6],83.7 µg/mL
same,GI50,[7],> 100 µg/mL
same,GI90,[7],> 100 µg/mL
same,GI50,[8],> 100 µg/mL
same,GI90,[8],> 100 µg/mL
same,GI50,[9],> 100 µg/mL
same,GI90,[9],> 100 µg/mL
same,selectivity ratio,[10],1
same,selectivity ratio,[11],1
same,selectivity ratio,[12],1
same,selectivity ratio,[13],1
same,selectivity ratio,[14],1
same,selectivity ratio,[15],1
same,selectivity ratio,[16],1
same,selectivity ratio,[17],1
same,selectivity ratio,[18],1
same,selectivity ratio,[19],1
same,selectivity ratio,[20],1
same,selectivity ratio,[21],1
same,inhibition of growth at 30 µg/mL,Escherichia coli [26],89.7%
same,inhibition of growth at 10 µg/mL,Escherichia coli [27],80.4%
same,inhibition of growth at 3 µg/mL,Escherichia coli [28],69.1%
same,inhibition of growth at 30 µg/mL,Pseudomonas aeruginosa [29],90.6%
same,inhibition of growth at 10 µg/mL,Pseudomonas aeruginosa [30],80.3%
same,inhibition of growth at 3 µg/mL,Pseudomonas aeruginosa [31],67.7%
same,inhibition of growth at 30 µg/mL,Staphylococcus aureus [32],89.2%
same,inhibition of growth at 10 µg/mL,Staphylococcus aureus [33],79.3%
same,inhibition of growth at 3 µg/mL,Staphylococcus aureus [34],67.1%
same,inhibition of growth at 30 µg/mL,Bacillus subtilis [35],88.4%
same,inhibition of growth at 10 µg/mL,Bacillus subtilis [36],77.7%
same,inhibition of growth at 3 µg/mL,Bacillus subtilis [37],64.5%
